# An excerpt weighted towards active compounds, which were near 2.2% of everything screened.
# DDE Tn6 FP inh = inhibitors of Tn6 peptide binding to fibrin DD(E), primary screen, biochemical, fluorescence polarization, human fibrin, Tn6 probe; Fibrinogen beta chain (Homo sapiens), P02675; Fibrin DD(E) TRITC-Tn6 fluorescence polarization displacement; inhibition, % at 8.3 µM; actives 0.21% (n = 370,000);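 active = inhibition above a per-campaign cutoff: mean of compounds within control limits plus 3 SD, cut at about 15% in these data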;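 note: 0% = median of all compound wells on the plate and 100% = blocking peptide control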
# KLK7 zymogen act = proKLK7 zymogen activators, primary screen, biochemical, fluorescence intensity | Kallikrein-7 (Homo sapiens), P49862 | purified proKLK7, EDANS-DABCYL substrate fluorescence; 100% is mature enzyme control, 0% vehicle | activation, % at 7 µM | actives 0.9% (n = 370,000) | AID 652039, 2013;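 active = activation above the mean of all tested compounds plus 3 SD, computed per campaign excluding outliers beyond control limits, cut at about 13% in these data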
# Neddyl block = inhibitors of cullin neddylation, primary screen, biochemical, TR-FRET, uHTS, NAE and Ubc12 | actives 0.58% (n = 360,000) | NEDD8-conjugating enzyme Ubc12 (Homo sapiens) + NEDD8-activating enzyme E1 regulatory … | calls only at 25 µM; in the data active = inhibition above about 36%
# Target sequence (P61081 whole entry, looked up): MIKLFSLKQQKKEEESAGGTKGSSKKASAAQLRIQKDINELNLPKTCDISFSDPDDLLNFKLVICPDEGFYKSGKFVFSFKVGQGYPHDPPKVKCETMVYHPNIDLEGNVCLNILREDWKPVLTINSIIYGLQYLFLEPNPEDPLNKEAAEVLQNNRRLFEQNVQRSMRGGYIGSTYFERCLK
# Target sequence (Q13564 whole entry, looked up): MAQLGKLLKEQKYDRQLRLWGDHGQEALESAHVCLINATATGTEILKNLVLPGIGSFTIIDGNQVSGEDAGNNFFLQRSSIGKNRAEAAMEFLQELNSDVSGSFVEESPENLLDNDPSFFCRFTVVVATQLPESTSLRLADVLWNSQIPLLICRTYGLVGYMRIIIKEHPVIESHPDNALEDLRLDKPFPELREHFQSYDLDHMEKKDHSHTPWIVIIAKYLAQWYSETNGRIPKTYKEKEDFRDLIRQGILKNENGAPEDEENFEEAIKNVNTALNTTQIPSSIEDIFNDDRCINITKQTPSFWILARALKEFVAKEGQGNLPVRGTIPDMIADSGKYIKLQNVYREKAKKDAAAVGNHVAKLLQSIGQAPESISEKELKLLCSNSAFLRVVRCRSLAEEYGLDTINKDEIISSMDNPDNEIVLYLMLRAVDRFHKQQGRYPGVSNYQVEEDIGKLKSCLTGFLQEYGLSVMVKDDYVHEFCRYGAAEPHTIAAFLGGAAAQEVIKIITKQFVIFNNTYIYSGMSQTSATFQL
# Tn7 DDE FP = inhibitors of Tn7 peptide binding to fibrin DD(E), primary screen, biochemical, fluorescence polarization, human fibrin, Tn7 probe | inhibition, % at 8.3 µM | Fibrinogen beta chain (Homo sapiens), P02675 | FP displacement of FITC-Tn7 peptide from fibrin DD(E); 0% = median of compound wells per plate | actives 0.13% (n = 370,000);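 active = inhibition above the mean of compounds falling within the control limits plus 3 SD of them, cut at about 14% in these data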;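 note: 0% = plate median of compound wells and 100% = 10 µM Aha-Tn7 peptide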
#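 Test system: human clot-derived fibrin DD(E) complex / Quantity: 2 µM final DD(E) protein / Incubation: 10 min plus 3 h, room temperature / Measured by: fluorescence polarization / Benchmarks: high control of 10 µM Aha-Tn7 peptide / Replicates: singlicate testing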
# SKN-1 block = suppressors of acrylamide-induced Pgst-4::GFP reporter in worms, primary screen, SKN-1 inhibitor project, whole organism, uHTS, GFP/RFP fluorescence ratio, strain VP596. C. elegans VP596 Pgst-4::GFP/RFP ratio, 24 h. actives 0.49% (n = 360,000). AID 624304, 2012. inhibition, % at 21.8 µM;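 active = interference check ratio from 0.5 to 1.5 plus GFP to RFP signal ratio inhibition reaching or exceeding a fixed threshold, cut at about 30% in these data, passing the limit was not always enough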
# MT1-MMP act inh = blockers of MT1-MMP proenzyme processing, primary screen, HT1080 RFP-PRO-GFP cells, GFP/RFP fluorescence; Matrix metalloproteinase-14 (Homo sapiens), P50281; GFP/RFP ratio fluorescence, overnight; percent of plate control window, DMSO zero; GFP/RFP ratio change, % at 20 µM; actives 0.061% (n = 360,000);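 active = GFP/RFP ratio change of at least 30% with cell ATP level not reduced by more than half and red fluorescence within 50% of control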
#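 Assay system: HT1080 RFP-PRO-GFP cells | Dosing: 20 µM single dose, 1% DMSO | Incubation: Cells overnight before dosing, compound overnight, 37 °C, 5% CO2 | Evaluation: GFP/RFP fluorescence ratio | Control set: DMSO-only wells and HT1080 RFP-L50D-GFP cell wells as references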
# Neddyl conf = blockade of NEDD8 conjugation to cullin – biochemical, TR-FRET, single concentration, confirmation | shares compounds with Neddyl block | TR-FRET cullin neddylation biochemical assay | calls only at 25 µM | actives 13% (n = 1,800) | AID 652217, 2013; in the data active = inhibition above about 40%;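 note: neddylation substrate is the cullin 1 ring ligase complex with SKP2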
# Active calls of the source: *; i = inactive; nt = not tested or not shown; + = active, no number.
SMILES,DDE Tn6 FP inh,KLK7 zymogen act,Neddyl block,Tn7 DDE FP,SKN-1 block,MT1-MMP act inh,Neddyl conf
CCN(CCC#N)c1ccc(/C=N/Nc2nc(C)cc(=O)[nH]2)c(C)c1,-8,1,+,-3,1,0,i
NS(=O)(=O)c1ccc(-c2ccc(/C=N/Nc3ccc(C(=O)O)cc3)o2)cc1,1,2,+,-4,1,-12,i
COc1ccc2c(c1)c(C(=O)CNc1nc(C)cs1)c(C)n2C,-3,-1,+,4,7,3,i
CCCC(C)C(=O)NCc1ccccc1OC (stereo unspecified),2,-1,i,5,41*,8,nt
COc1ccc(-c2cc(C(=O)NC3CCCC3)c3ccccc3n2)cc1OC,-1,-5,+,3,-3,-1,i
Nc1ncnc2nc(Sc3ccc(Cl)cc3)[nH]c12,-2,0,i,-1,10,4,nt
CC(=O)Nc1cc(-c2ccsc2)cn2c(-c3ccc(F)cc3)cnc12,0,-10,+,1,5,-1,i
COc1ccc(C2C3=C(CC(C)(C)CC3=O)Nc3c2c(=O)[nH]c(=O)n3Cc2ccccc2)cc1OC (stereo unspecified),1,-43,+,1,18,-2,nt
COC(=O)c1ccc(-c2sc3nc(N4CCOCC4)c4c(c3c2N)CC(C)(C)OC4)o1,1,-2,nt,4,-11,-2,nt
CCOc1ccc2[nH]c(=O)c(CN(Cc3ccco3)C(CC)c3nnnn3Cc3ccccc3)cc2c1 (stereo unspecified),-1,-4,+,-5,4,-2,i
CC(C)CC[n+]1ccn(-c2nc3ccccc3nc2[N-]S(=O)(=O)c2ccc(Cl)cc2)c1,-2,-5,+,-11,-5,1,i
CCOC(=O)c1nn(-c2ccc(C)cc2)cc1O,2,-2,i,-3,-24,-1,nt
O=C(Cn1c(=O)oc2cccnc21)Nc1ccc(C(F)(F)F)cc1,-1,1,+,-1,-1,5,i
Cc1cc(-c2ccccc2)c2nncn2n1,10,1,+,-2,3,0,+
Cc1ccc(-c2cc(NC=O)c3ncc(-c4cccc(C(=O)N(C)C)c4)n3c2)cc1,-6,-2,i,2,4,-6,nt
OCCOCCn1c(C(CO)Nc2nc(-c3cccc(Br)c3)cs2)nc2ccccc21 (stereo unspecified),-4,1,i,3,4,4,nt
CCOCCN1CCN(c2c(C)c(C)nc3cc(-c4cc(OC)cc(OC)c4)nn23)CC1,13,-3,+,2,3,9,i
COC(=O)c1ccc(C(C(=O)NC2CCCCC2)N(CCc2ccccc2)C(=O)Cc2cccs2)cc1 (stereo unspecified),5,-1,i,6,4,3,nt
Cn1c(=O)c2cc3ccccc3nc2n(C)c1=O,1,1,+,6,-8,-2,+
CC(NC(=S)NCCN1CCOCC1)C12CC3CC(CC(C3)C1)C2 (stereo unspecified),10,0,i,8,0,1,nt
CCc1cc2c(=O)nc3n(c2s1)Cc1ccccc1/C3=C(/O)c1cccc([N+](=O)[O-])c1,nt,nt,i,nt,-7,-8,nt
CC(=O)c1ccc(Nc2ccc([N+](=O)[O-])c3nonc23)cc1,2,-1,i,-3,15,-23,nt
O=C(c1cc2c(=O)oc3ccccc3c2s1)N1CCOCC1,1,0,i,1,-2,4,nt
CC(=O)Nc1cccc(N/C=C(\C=O)c2nc3ccccc3o2)c1,2,-1,+,-8,-5,-1,i
CCCCn1c(N)c(N(C(=O)CSc2nnnn2-c2ccc(C)cc2)C2CCCC2)c(=O)[nH]c1=O,-1,0,i,10,-32,-22,nt
SMILES,DDE Tn6 FP inh,KLK7 zymogen act,Neddyl block,Tn7 DDE FP,SKN-1 block,MT1-MMP act inh,Neddyl conf
Cc1cc(=O)oc2cc(OCC(O)Cn3ccnc3)ccc12 (stereo unspecified),7,-3,+,-2,23,-3,i
NNC(=O)c1cc2c(ccc3ccccc32)o1,-7,3,i,3,-12,-13,nt
CC(=O)NC1=NN(C(C)=O)C(C)(c2ccc(Br)cc2)S1 (stereo unspecified),0,0,i,7,-1,0,nt
COc1ccc2cc(C(=O)N/N=C/c3cc(OC)c(OC)c(OC)c3)[nH]c2c1,-15,0,+,-1,4,5,+
CCOC(=O)C1CCCN(c2ccc(NC(=O)c3snc4c(=O)[nH]c(C)nc34)cc2)C1 (stereo unspecified),-2,-1,i,-10,10,21,nt
O=C(C(=Cc1ccc(O)cc1)c1ccccc1)c1ccccc1,-7,1,i,-6,-2,8,nt
Cn1c(=O)c2cc(NC(=S)NC3CCCCC3)ccc2n1Cc1ccc(F)cc1,1,9,nt,8,23,5,nt
CCOC(=O)C1=C(COC(=O)/C=C/c2ccc(SC)cc2)NC(=O)NC1C (stereo unspecified),1,-23,+,-1,8,1,nt
CCN(CC)C(=O)Oc1ccc(Br)c2ccccc12,7,0,i,-2,37*,-1,nt
Cn1cc(-c2cccc(Cl)c2)cc(C#N)c1=O,-3,2,+,0,12,4,i
Cc1cc(Oc2ccc(C)c(Cl)c2)nc(SCC(=O)c2ccccc2)n1,-2,0,i,-3,-9,-13,nt
CC(C)COc1ccc(C(=O)Nc2sc3c(c2C(=O)O)CC(C)(C)OC3)cc1,-8,1,nt,-1,9,-15,nt
CCN1C(=O)c2cccc3c(N)ccc(c23)C1=O,7,0,i,32*,-119,-83,nt
CCOP(=O)(c1ccc(N(C)C)cc1)C(O)c1ccccc1 (stereo unspecified),0,0,i,0,7,4,nt
O=C1c2ccccc2NC2CCCCC12 (stereo unspecified),-5,0,i,-3,19,2,nt

# From PubChem
